The values below come from ChEMBL document CHEMBL4229528, “2,4-Diamino-6-methylpyrimidines for the potential treatment of Chagas' disease” (Bioorg Med Chem Lett, 2018).

The EC50 is the concentration needed to bring the measured effect to its halfway point. A word on the IC50: it is the point on the concentration scale where inhibition reaches its midpoint.

For series [1], the system named is Vero. The experiment in a line: Cytotoxicity against African green monkey Vero cells. Type of series: cell-based. Conditions: Chlorocebus sabaeus.
For series [2], the system named is Trypanosoma cruzi. The experiment in a line: Antitrypanosomal activity against Trypanosoma cruzi amastigote forms infected in African green monkey Vero cells. In kind it is functional, organism-based. The essentials:
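T. cruzi amastigotes cultured intracellularly in Vero host cells. EC50 determined from concentration-response, reported as pEC50. Mean of two determinations ± range, or of three or more ± standard deviation, depending on the series.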

Series [3] is described as follows: Selectivity ratio of pEC50 for African green monkey Vero cells to pEC50 for Trypanosoma cruzi amastigote forms infected in African green monkey Vero cells. Type of series: toxicity. The essentials:
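Ratio of Vero pEC50 to T. cruzi intracellular amastigote pEC50, with both values from the Vero-cell amastigote culture format.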

Series [4] is described as follows: Intrinsic clearance in CD-1 mouse liver microsomes at 0.5 uM after 30 mins in presence of NADPH by UPLC-MS/MS analysis. Type of series: ADME, microsome. Conditions: 0.5 h. On the technique in general: Microsomes from liver hold many membrane-bound enzymes, among them those of drug oxidation.
Series [5] is described as follows: Kinetic solubility of the compound in water up to 250 uM by laser nephelometry. To be noted: read-out: Kinetic_solubility. Type of series: physicochemical. An outline of the steps: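 Measured in water after dilution from a DMSO solution of compound.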
For series [6], the target named is Aurora kinase B (Homo sapiens, UniProt Q96GD4). The experiment in a line: Inhibition of aurora B (unknown origin).
The target in series [7] is Sterol 14-alpha demethylase (Trypanosoma cruzi (strain CL Brener)) (UniProt Q7Z1V1). The experiment in a line: (§1) Inhibition of Trypanosoma cruzi CYP51.
Series [8] has as its target Voltage-gated inwardly rectifying potassium channel KCNH2 (Homo sapiens, UniProt Q12809). The experiment in a line: Inhibition of human ERG.
For series [9], the target named is Cannabinoid receptor 1 (Homo sapiens, UniProt P21554). The experiment in a line: Inhibition of CB1 (unknown origin).
In series [10] the target is Sterol 14-alpha demethylase (Trypanosoma cruzi (strain CL Brener), UniProt Q7Z1V1). The description is as §1.

Converted amounts (≈) assume the structure as drawn. The source made the active and inactive calls. The rule behind the calls is not given here.

Chain of Sterol 14-alpha demethylase (Trypanosoma cruzi (strain CL Brener)) (Q7Z1V1 whole entry, looked up): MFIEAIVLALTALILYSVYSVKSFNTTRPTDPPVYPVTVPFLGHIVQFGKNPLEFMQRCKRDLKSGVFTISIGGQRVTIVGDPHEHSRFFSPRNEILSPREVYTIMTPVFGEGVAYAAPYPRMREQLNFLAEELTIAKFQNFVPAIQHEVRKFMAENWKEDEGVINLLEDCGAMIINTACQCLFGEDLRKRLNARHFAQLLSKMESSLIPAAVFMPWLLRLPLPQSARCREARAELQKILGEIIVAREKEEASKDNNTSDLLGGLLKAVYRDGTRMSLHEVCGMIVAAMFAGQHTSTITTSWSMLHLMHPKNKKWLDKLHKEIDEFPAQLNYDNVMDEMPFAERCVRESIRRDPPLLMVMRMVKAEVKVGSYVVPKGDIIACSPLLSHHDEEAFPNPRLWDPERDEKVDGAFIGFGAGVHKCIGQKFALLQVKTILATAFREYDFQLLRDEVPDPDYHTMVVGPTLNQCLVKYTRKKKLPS
Chain of Voltage-gated inwardly rectifying potassium channel KCNH2 (Q12809 whole entry): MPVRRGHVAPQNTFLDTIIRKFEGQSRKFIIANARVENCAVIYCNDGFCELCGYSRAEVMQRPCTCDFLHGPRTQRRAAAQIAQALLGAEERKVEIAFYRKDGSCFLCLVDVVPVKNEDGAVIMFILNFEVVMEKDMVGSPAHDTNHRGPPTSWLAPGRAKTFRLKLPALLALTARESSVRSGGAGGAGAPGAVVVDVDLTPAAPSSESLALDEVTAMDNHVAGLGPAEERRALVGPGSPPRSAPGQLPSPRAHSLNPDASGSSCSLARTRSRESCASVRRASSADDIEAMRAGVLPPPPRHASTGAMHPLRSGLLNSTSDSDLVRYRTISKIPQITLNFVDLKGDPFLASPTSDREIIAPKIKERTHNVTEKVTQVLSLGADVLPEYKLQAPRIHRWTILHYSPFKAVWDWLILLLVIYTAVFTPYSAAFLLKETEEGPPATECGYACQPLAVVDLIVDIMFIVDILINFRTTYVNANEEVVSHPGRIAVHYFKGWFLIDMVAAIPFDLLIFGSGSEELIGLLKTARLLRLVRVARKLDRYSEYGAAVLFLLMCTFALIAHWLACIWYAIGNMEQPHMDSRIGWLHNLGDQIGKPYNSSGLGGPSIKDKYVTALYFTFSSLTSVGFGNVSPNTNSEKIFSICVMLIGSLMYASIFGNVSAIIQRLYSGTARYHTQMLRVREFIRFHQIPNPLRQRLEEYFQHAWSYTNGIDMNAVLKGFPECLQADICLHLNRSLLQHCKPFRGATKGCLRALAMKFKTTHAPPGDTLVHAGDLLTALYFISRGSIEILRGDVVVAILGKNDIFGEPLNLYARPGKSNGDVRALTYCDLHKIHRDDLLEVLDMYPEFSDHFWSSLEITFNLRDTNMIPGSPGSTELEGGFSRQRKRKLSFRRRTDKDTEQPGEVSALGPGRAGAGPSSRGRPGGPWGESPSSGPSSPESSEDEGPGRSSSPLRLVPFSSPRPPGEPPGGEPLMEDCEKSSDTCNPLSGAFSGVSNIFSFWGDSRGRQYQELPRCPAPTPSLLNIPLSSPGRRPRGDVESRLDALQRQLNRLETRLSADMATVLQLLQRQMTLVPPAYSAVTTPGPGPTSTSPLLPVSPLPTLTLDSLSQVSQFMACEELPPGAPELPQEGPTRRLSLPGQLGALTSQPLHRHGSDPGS
Chain of Aurora kinase B (Q96GD4 whole entry): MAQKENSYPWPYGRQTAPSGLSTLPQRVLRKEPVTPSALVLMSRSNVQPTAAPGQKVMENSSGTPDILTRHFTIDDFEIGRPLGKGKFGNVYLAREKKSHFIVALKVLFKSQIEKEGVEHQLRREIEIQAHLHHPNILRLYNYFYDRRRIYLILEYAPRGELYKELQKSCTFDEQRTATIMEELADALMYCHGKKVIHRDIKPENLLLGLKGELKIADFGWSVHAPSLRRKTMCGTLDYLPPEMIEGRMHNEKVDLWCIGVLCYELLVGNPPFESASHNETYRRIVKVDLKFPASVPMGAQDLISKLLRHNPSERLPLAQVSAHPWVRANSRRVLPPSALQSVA
Chain of Sterol 14-alpha demethylase (Q7Z1V1 whole entry): as the sequence (Q7Z1V1 whole entry, looked up) above
Chain of Cannabinoid receptor 1 (P21554 whole entry): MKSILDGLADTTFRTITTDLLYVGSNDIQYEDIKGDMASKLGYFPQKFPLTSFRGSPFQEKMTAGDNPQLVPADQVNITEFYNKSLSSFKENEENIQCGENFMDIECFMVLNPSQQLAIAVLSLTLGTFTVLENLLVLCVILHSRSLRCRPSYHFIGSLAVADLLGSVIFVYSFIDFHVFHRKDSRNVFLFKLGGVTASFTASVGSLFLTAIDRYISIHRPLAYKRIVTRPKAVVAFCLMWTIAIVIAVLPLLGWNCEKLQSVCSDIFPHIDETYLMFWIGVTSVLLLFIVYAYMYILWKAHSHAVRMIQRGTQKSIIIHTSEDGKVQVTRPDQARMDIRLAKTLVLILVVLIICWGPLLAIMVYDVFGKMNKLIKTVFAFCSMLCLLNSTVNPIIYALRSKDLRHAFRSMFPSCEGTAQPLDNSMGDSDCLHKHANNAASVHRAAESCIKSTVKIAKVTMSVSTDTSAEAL

Regarding `Cc1cc(N(C)C)nc(Nc2ccc(C(=O)NCc3ccccc3)cc2)n1`, the EC50 in [1] was 5.01 µM; in [2], 1.26 µM. Moreover, the selectivity ratio in [3] is 4.
Consider `COc1cccc(Nc2cc(C)nc(NCc3ccccc3)n2)c1`, for which the EC50 in series [1] is 7.94 µM; in [2], 0.2 µM. Further, the CLH in [4] stood at 20 mL/min/g. Besides, the solubility kinetic in series [5] is over 250 µM. The selectivity ratio in series [3] stood at 40.
The compound `COc1cc(Nc2nc(C(=O)N3CCCC3)cc(N(C)C)n2)ccc1F` gave an EC50 in series [1] of over 50.1 µM. Also, the CLH in [4] came to 3.4 mL/min/g. The solubility kinetic in series [5] was over 250 µM. In addition, in series [3], the selectivity ratio is over 1.6.
With `COc1cc(Nc2nc(C)cc(N3CCCCC3)n2)ccc1F`, the EC50 in [1] is 15.8 µM; in series [2] it was 1 µM. For the same compound, in [4], the CLH amounted to 17 mL/min/g. Moreover, the solubility kinetic in [5] came out at 160 µM (≈ 50.6 µg/mL). For the same compound, the selectivity ratio in series [3] worked out at 16.
Compound `Cc1cc(N(C)C)nc(Nc2ccc(C(=O)N3CCCCC3)cc2)n1` gave a half-maximal effective concentration (EC50) in series [1] of over 50.1 µM. The selectivity ratio in series [3] is over 25.
Regarding `COc1cc(Nc2nc(C)cc(N3CCCC(C#N)C3)n2)ccc1F` (centres undefined), in series [2], the EC50 was 7.94 µM. In series [5], the solubility kinetic amounted to 219 µM (≈ 74.8 µg/mL). In addition, the selectivity ratio in [3] is 5.
For the compound `COc1cc(Nc2nc(C)cc(NCc3ccccc3)n2)ccc1F`, the results for the concentration for a half-maximal effect (EC50) in series [1] and in series [2] were 5.01 µM and 0.794 µM, respectively. Moreover, the CLH in series [4] is 8 mL/min/g. For the same compound, in [5], the solubility kinetic is over 250 µM. Further, in series [3], the selectivity ratio came to 6.3.
For `COc1cc(Nc2nc(C)cc(N3CCCC3)n2)ccc1F`, in [4], the CLH amounted to 14 mL/min/g. In series [5], the solubility kinetic came to 220 µM (≈ 66.5 µg/mL). Also, the selectivity ratio in series [3] was determined as 63.
Take `CCOC1CCCN(c2cc(C)nc(Nc3ccc(F)c(OC)c3)n2)C1` (centres undefined): the EC50 was 25.1 µM in [1] and 1.58 µM in series [2]. Besides, the CLH in series [4] was determined as 35 mL/min/g. In addition, in [5], the solubility kinetic was over 250 µM. The selectivity ratio in series [3] was determined as 16.
In the case of `COc1cc(Nc2nc(N(C)C)cc(C(F)(F)F)n2)ccc1F`, the EC50 in series [1] is over 50.1 µM; in series [2] it was 25.1 µM. For the same compound, the solubility kinetic in series [5] is 110 µM (≈ 36.3 µg/mL). For the same compound, the selectivity ratio in series [3] was over 2.
Take `COc1cc(OC)cc(C(=O)N[C@H]2CC[C@H](Nc3nc(C)cc(N(C)C)n3)CC2)c1`: the values for the IC50 in [6], in series [8] and in series [9] were 0.0398 µM, 3.98 µM and 0.0631 µM, respectively. For the same compound, the inhibition entry in series [7] is “inactive”. Besides, in [4], the CLH stood at 4.2 mL/min/g. This compound also had a concentration giving a half-maximal response (EC50) in [2] of 0.398 µM. Moreover, the solubility kinetic in [5] is over 250 µM. Moreover, the selectivity ratio in series [3] came to 100.
For `Cc1cc(N(C)C)nc(NCc2ccc(Cl)cc2)n1`, the 50% effective concentration (EC50) is 25.1 µM in [1] and 1 µM in series [2]. Further, in [4], the CLH turned out to be 12 mL/min/g. In series [5], the solubility kinetic was over 250 µM. For the same compound, in series [3], the selectivity ratio amounted to 25.
The like results for `COc1ccc(Nc2nc(C)cc(N(C)C)n2)cc1` were, in that order, over 50.1 µM, 1.58 µM, 10 mL/min/g, over 250 µM and over 32.
Turning to `Cc1cc(N(C)C)nc(N[C@H]2CC[C@H](NC(=O)c3ccccc3)CC2)n1`, the 50% effective concentration (EC50) was over 50.1 µM in [1] and 1.26 µM in series [2]. Besides, in series [5], the solubility kinetic was over 250 µM. The selectivity ratio in [3] is over 40.
As for `Cc1cc(Nc2ccc(F)cc2)nc(NCc2ccccc2)n1`, the figures for the EC50 in series [1] and in series [2] were 7.94 µM and 0.398 µM, respectively. In addition, the CLH in series [4] was 10 mL/min/g. Also, the solubility kinetic in series [5] was over 250 µM. In addition, the selectivity ratio in series [3] was 20.
For the compound `Cc1cc(N(C)C)nc(NCC2CCOCC2)n1`, the EC50 is over 50.1 µM in [1] and 15.8 µM in series [2]. For the same compound, the CLH in series [4] is 3.8 mL/min/g. Moreover, the solubility kinetic in [5] was over 250 µM. In series [3], the selectivity ratio was over 3.
Take `Cc1cc(N(C)C)nc(Nc2ccc3c(c2)OCO3)n1`: the concentration for a half-maximal effect (EC50) was over 50.1 µM in [1] and 1.26 µM in [2]. The CLH in series [4] worked out at 14 mL/min/g. Moreover, the solubility kinetic in series [5] was over 250 µM. Also, the selectivity ratio in series [3] was over 40.
The like results for `COc1cccc(Nc2nc(C)cc(N(C)C)n2)c1` were, in that order, over 50.1 µM, 0.794 µM, 15 mL/min/g, over 250 µM and over 63.
`Cc1cc(N(C)C)nc(NC2CCN(C(=O)Cc3ccc(F)cc3F)CC2)n1`: in [1], the half-maximal effective concentration (EC50) is over 50.1 µM. Moreover, the selectivity ratio in series [3] is over 16.
Compound `COc1cc(Nc2nc(C(C)C)cc(N(C)C)n2)ccc1F` had an EC50 in series [1] of over 50.1 µM. Besides, the CLH in series [4] worked out at 50 mL/min/g. Besides, the solubility kinetic in series [5] was found to be 170 µM (≈ 51.7 µg/mL). For the same compound, the selectivity ratio in series [3] was over 25.
As to `COc1cc(Nc2nc(C)cc(N(C)C)n2)ccc1F`, in [7], the inhibition entry was “inactive”. Also, the half-maximal inhibitory concentration (IC50) in [8] is 5.01 µM. Also, in [4], the CLH amounted to 17 mL/min/g. This compound also had an EC50 in [2] of 0.398 µM. For the same compound, in [5], the solubility kinetic is over 250 µM. In addition, in [3], the selectivity ratio turned out to be 80.
On to `COc1cc(Nc2nc(C)cc(N3CCC(F)(F)C3)n2)ccc1F`, for which the CLH in series [4] stood at 35 mL/min/g. In addition, in [2], a half-maximal effect (EC50) was put at 7.94 µM. In addition, the solubility kinetic in [5] is over 250 µM. In addition, the selectivity ratio in [3] was determined as 4.
Compound `Cc1cc(N(C)C)nc(NCc2ccccc2)n1` gave a concentration for a half-maximal effect (EC50) in [1] of over 50.1 µM. In addition, the inhibition entry in [7] was “inactive”. For the same compound, in [4], the CLH was found to be 28 mL/min/g. Further, the solubility kinetic in series [5] is over 250 µM. In addition, in [3], the selectivity ratio is over 16.
For `COc1cc(Nc2nc(CO)cc(N(C)C)n2)ccc1F`, the EC50 in [1] is over 50.1 µM; in [2] it was 7.94 µM. Also, in [4], the CLH came out at 35 mL/min/g. In series [5], the solubility kinetic is over 250 µM. For the same compound, the selectivity ratio in [3] is over 6.
For `COc1cc(Nc2nccc(N(C)C)n2)ccc1F`, the EC50 in [1] was over 50.1 µM; in series [2], 3.98 µM. For the same compound, the CLH in series [4] came out at 29 mL/min/g. Also, the solubility kinetic in [5] is 160 µM (≈ 42 µg/mL). The selectivity ratio in series [3] was over 13.
In series [10], `COc1cc(OC)cc(C(=O)Nc2ccc(Nc3nc(C)cc(N(C)C)n3)cc2)c1` had an IC50 of over 10 µM. Moreover, in [4], the CLH came to 0.7 mL/min/g. The same compound gave an EC50 in [2] of 0.158 µM. Further, the solubility kinetic in series [5] amounted to 20 µM (≈ 8.15 µg/mL). Also, the selectivity ratio in series [3] is 40.
As for `Cc1cc(N(C)C)nc(N[C@H](C)c2ccccc2)n1`, the values for the 50% effective concentration (EC50) in series [1] and in series [2] were over 50.1 µM and 1.26 µM, respectively. The CLH in series [4] is 11 mL/min/g. Further, in series [5], the solubility kinetic was over 250 µM. The selectivity ratio in series [3] is over 40.
On to `COc1ccccc1NC(=O)c1ccc(Nc2nc(C)cc(N(C)C)n2)cc1`, for which the half-maximal effective concentration (EC50) in [1] was 0.631 µM; in series [2], 0.794 µM. Also, the selectivity ratio in series [3] is 1.3.
In [1], `COc1cc(Nc2cc(C)nc(NCc3ccccc3)n2)ccc1F` showed a concentration for a half-maximal effect (EC50) of 5.01 µM. Moreover, the CLH in series [4] amounted to 10 mL/min/g. Moreover, in series [5], the solubility kinetic was found to be 180 µM (≈ 60.9 µg/mL). Also, in series [3], the selectivity ratio came to 63.
With `COc1cc(Nc2nc(C)cc(N3CCOCC3)n2)ccc1F`, the EC50 in series [1] is over 50.1 µM; in series [2] it was 7.94 µM. In addition, the CLH in series [4] was determined as 18 mL/min/g. The solubility kinetic in series [5] was over 250 µM. For the same compound, the selectivity ratio in series [3] is over 6.
